Laboratory results as given in the RNAGym collection of RNA variant scans (doi:10.1038/s41586-018-0170-7).

B1: tRNA (parent)
chain: GUUCCGUUGGCGUAAUGGUAACGCGUCUCCCUCCUAAGGAGAAGACUGCGGGUUCGAGUCCCGUACGGAACG

Variants of: B1
Assay: yeast fitness, log relative to wild type (ln ratio); higher = fitter; tRNA-Arg(CCU), competitive growth, 37 C, 1 M NaCl
How it was run: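 Fitness is the natural log of each genotype's generations divided by the wild type's. Generations were derived as OD-scaled log2 output/input frequency from 125 bp paired-end Illumina counts, weighting replicates by inverse variance. Pools of the tRNA-Arg(CCU) variant library, on a HIS3 centromeric plasmid in BY4742 lacking the chromosomal gene, grew ~6.5 generations (~26.5 h) in SC-HIS 1M NaCl at 37 °C after 4 generations in SC-HIS at 30 °C.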
In the case of AUUCCAUUGGCGUAAUGGUAACGCGUCUCCCUCCUAAGGAGAAGACUGCGGGUUCGAGUCCCGUAAGGAAUG [G1A G6A C66A C71U], the “yeast fitness (ln)” value is reported as -0.0846.
In the case of AUUCCUUUGGCGUAAUGGUAACGCGUCUCCCUCCUAAGGAGAAGACUGCGGGUUCGAGUCCCGUACGGAACG [G1A G6U], the “yeast fitness (ln)” value is reported as -0.0886.
In the case of AUUCCAUUGGCGUAAUGGUAACGCGUCUCCCUCCUAAGGAGAAGACUGCGGGUUCGAGUCCCGUAAGGAUUG [G1A G6A C66A A70U C71U], the “yeast fitness (ln)” value is reported as -0.163.
In the case of AUUCCAUUGGCGUAAUGGUAACGCGUCUCCCUCCUAAGGAGAAGACUGCGGGUUCGAGUCCCGUAUGGGGUG [G1A G6A C66U A69G A70G C71U], the “yeast fitness (ln)” value is reported as -0.145.
With AUUCCAUUGGCGUAAUGGUAACGCGUUUCCCUCCUAAGGAGAAGACUGCGGGUUCGAGUCCCGUAUGGGAUG [G1A G6A C27U C66U A69G C71U] the “yeast fitness (ln)” value was -0.321.
In the case of AUUCCAUUGGCGUAAUGGUAACGCGUCUCCCUCCUAAGGAGAAGAUUGCGGGUUCGAGUCCCGUAUGGAGUG [G1A G6A C46U C66U A70G C71U], the “yeast fitness (ln)” value is reported as -0.0284.
For AUUCCUUUGGCGUAAUGGUAACGCGUCUCCCUCCUAAGGAGACGACUGCGGGUUCGAGUCCCGUACGGGGUG [G1A G6U A43C A69G A70G C71U], the “yeast fitness (ln)” value was -0.398.
In the case of AUUCCAUUGGCGUAAUGGUAACGCGUCUCCCUCCUAAGGAGAAGAUUGCGGGUUCGAGUCCCGUACGGAUUG [G1A G6A C46U A70U C71U], the “yeast fitness (ln)” value is reported as -0.0983.
For AUUCCAUUGGCGUAAUGGUAACGCGUUUCCCUCCUAAGGAGAAGACUGCGGGUUCGAGUCCCGUAUGGAUCG [G1A G6A C27U C66U A70U], the “yeast fitness (ln)” value was -0.431.
For AUUCCAUUGGCGUAAUGGUAACGCGUUUCCCUCCUAAGGAGAAGACUGCGGGUUCGAGUCCCGUAUGGAGCG [G1A G6A C27U C66U A70G], the “yeast fitness (ln)” value was -0.187.
For AUUCCAUUGGCGUAAUGGUAACGCGUCUCCCUCCUAAGGAGAAGACUGCGGGUUCGAGUCCCGUAAGGAUCG [G1A G6A C66A A70U], the “yeast fitness (ln)” value was -0.0411.
For AUUCCAUUGGCGUAAUGGUAACGCGUCUCCCUCCUAAGGAGAAGAUUGCGGGUUCGAGUCCCGUAUGGAACG [G1A G6A C46U C66U], the “yeast fitness (ln)” value was -0.072.
With AUUCCAUUGGCGUAAUGGUAACGCGUCUCCCUCCUAAGGAGAAGAUUGCGGGUUCGAGUCCCGUACGGAGUG [G1A G6A C46U A70G C71U] the “yeast fitness (ln)” value was -0.208.
With AUUCCAUUGGCGUAAUGGUAACGCGUCUCCCUCCUAAGGAGAAGAUUGCGGGUUCGAGUCCCGUAUGGAUCG [G1A G6A C46U C66U A70U] the “yeast fitness (ln)” value was -0.0452.
In the case of AUUCCAUUGGCGUAAUGGUAACGCGUCUCCCUCCUAAGGAGAAGAUUGCGGGUUCGAGUCCCGUAUGGAGCG [G1A G6A C46U C66U A70G], the “yeast fitness (ln)” value is reported as -0.189.
For AUUCCUUUGGCGUAAUGGUAACGCGUCUCCCUCCUAAGGAGACGAUUGCGGGUUCGAGUCCCGUACGGAGUG [G1A G6U A43C C46U A70G C71U], the “yeast fitness (ln)” value was -0.301.
For AUUCCUUUGGCGUAAUGGUAACGCGUCUCCCUCCUAAGGAGACGAUUGCGGGUUCGAGUCCCGUAAGGAACG [G1A G6U A43C C46U C66A], the “yeast fitness (ln)” value was -0.278.
For AUUCCUUUGGCGUAAUGGUAACGCGUCUCCCUCCUAAGGAGACGAUUGCGGGUUCGAGUCCCGUACGGGGUG [G1A G6U A43C C46U A69G A70G C71U], the “yeast fitness (ln)” value was -0.321.
For AUUCCAUUGGCGUAAUGGUAACGCGUCUCCCUCCUAAGGAGAAGACUGCGGGUUCGAGUCCCGUAUGGGUUG [G1A G6A C66U A69G A70U C71U], the “yeast fitness (ln)” value was -0.266.
With AUUCCAUUGGCGUAAUGGUAACGCGUCUCCCUCCUAAGGAGAAGACUGCGGGUUCGAGUCCCGUAUGGAUUG [G1A G6A C66U A70U C71U] the “yeast fitness (ln)” value was -0.216.
With AUUCCUUUGGCGUAAUGGUAACGCGUCUCCCUCCUAAGGAGACGAUUGCGGGUUCGAGUCCCGUACGGAUUG [G1A G6U A43C C46U A70U C71U] the “yeast fitness (ln)” value was -0.297.
In the case of AUUCCUUUGGCGUAAUGGUAACGCGUCUCCCUCCUAAGGAGACGAUUGCGGGUUCGAGUCCCGUACGGAUCG [G1A G6U A43C C46U A70U], the “yeast fitness (ln)” value is reported as -0.219.
For AUUCCUUUGGCGUAAUGGUAACGCGUCUCCCUCCUAAGGAGACGAUUGCGGGUUCGAGUCCCGUACGGAGCG [G1A G6U A43C C46U A70G], the “yeast fitness (ln)” value was -0.201.
For AUUCCAUUGGCGUAAUGGUAACGCGUUUCCCUCCUAAGGAGAAGACUGCGGGUUCGAGUCCCGUAUGGAUUG [G1A G6A C27U C66U A70U C71U], the “yeast fitness (ln)” value was -0.461.
For AUUCCUUUGGCGUAAUGGUAACGCGUCUCCCUCCUAAGGAGACGACUGCGGGUUCGAGUCCCGUACGGAUUG [G1A G6U A43C A70U C71U], the “yeast fitness (ln)” value was -0.303.
In the case of AUUCCUUUGGCGUAAUGGUAACGCGUCUCCCUCCUAAGGAGACGACUGCGGGUUCGAGUCCCGUACGGAACG [G1A G6U A43C], the “yeast fitness (ln)” value is reported as -0.192.
With AUUCCUUUGGCGUAAUGGUAACGCGUCUCCCUCCUAAGGAGACGACUGCGGGUUCGAGUCCCGUACGGAUCG [G1A G6U A43C A70U] the “yeast fitness (ln)” value was -0.247.
With AUUCCUUUGGCGUAAUGGUAACGCGUCUCCCUCCUAAGGAGACGACUGCGGGUUCGAGUCCCGUACGGAGCG [G1A G6U A43C A70G] the “yeast fitness (ln)” value was -0.21.
For AUUCCAUUGGCGUAAUGGUAACGCGUUUCCCUCCUAAGGAGAAGACUGCGGGUUCGAGUCCCGUAUGGAGUG [G1A G6A C27U C66U A70G C71U], the “yeast fitness (ln)” value was -0.566.
With AUUCCUUUGGCGUAAUGGUAACGCGUCUCCCUCCUAAGGAGACGAUUGCGGGUUCGAGUCCCGUACGGAACG [G1A G6U A43C C46U] the “yeast fitness (ln)” value was -0.155.
With AUUCCAUUGGCGUAAUGGUAACGCGUUUCCCUCCUAAGGAGAAGACUGCGGGUUCGAGUCCCGUAUGGAAUG [G1A G6A C27U C66U C71U] the “yeast fitness (ln)” value was -0.0761.
For AUUCCAUUGGCGUAAUGGUAACGCGUCUCCCUCCUAAGGAGAAGAUUGCGGGUUCGAGUCCCGUACGGGUUG [G1A G6A C46U A69G A70U C71U], the “yeast fitness (ln)” value was -0.256.
In the case of AUUCCAUUGGCGUAAUGGUAACGCGUCUCCCUCCUAAGGAGAAGACUGCGGGUUCGAGUCCCGUAAGGGGUG [G1A G6A C66A A69G A70G C71U], the “yeast fitness (ln)” value is reported as -0.194.
For AUUCCUUUGGCGUAAUGGUAACGCGUCUCCCUCCUAAGGAGACGACUGCGGGUUCGAGUCCCGUACGGAGUG [G1A G6U A43C A70G C71U], the “yeast fitness (ln)” value was -0.383.
In the case of AUUCCUUUGGCGUAAUGGUAACGCGUCUCCCUCCUAAGGAGACGAUUGCGGGUUCGAGUCCCGUACGGGGCG [G1A G6U A43C C46U A69G A70G], the “yeast fitness (ln)” value is reported as -0.281.
In the case of AUUCCUUUGGCGUAAUGGUAACGCGUCUCCCUCCUAAGGAGACGAUUGCGGGUUCGAGUCCCGUACGGGUCG [G1A G6U A43C C46U A69G A70U], the “yeast fitness (ln)” value is reported as -0.272.
In the case of AUUCCAUUGGCGUAAUGGUAACGCGUCUCCCUCCUAAGGAGAAGACUGCGGGUUCGAGUCCCGUAUGGAAUG [G1A G6A C66U C71U], the “yeast fitness (ln)” value is reported as -0.0242.
For AUUCCAUUGGCGUAAUGGUAACGCGUCUCCCUCCUAAGGAGAAGAUUGCGGGUUCGAGUCCCGUAAGGAUUG [G1A G6A C46U C66A A70U C71U], the “yeast fitness (ln)” value was -0.15.
